High-throughput results as filed in PubChem.
Yeast growth inh = yeast BB579 growth reduction in restrictive medium; S. cerevisiae BB579 growth, OD615, 48 h; inhibition, % at 10 µM; 140,000 compounds, 0.51% hits;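 active = inhibition above a set limit, 3 SD over the mean compound inhibition, cut at about 44% in these data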
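Assay system – yeast BB579 (DeaD) · Dosing – single compound dose of 10 µM, 0.25% DMSO final · Detection – OD615 turbidity measurement · Buffer or medium – CSMM-D restrictive synthetic medium containing dextrose (glucose) · Benchmarks – positive control amphotericin B 10 µg/mL · Incubation – 48 h exposure, 30 °C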
Phagocytosis inh = macrophage phagocytosis inhibition; J774A.1 macrophage IgG-bead phagocytosis, imaging; inhibition, % at 5 µM; 110,000 compounds, 0.07% hits; AID 1029;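 active = inhibition above the mean of the plate negative controls plus 5 SD, cut at about 13% in these data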;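 also: phagocytic index as fraction of beads internalized from green versus red external bead signal; plate controls were DMSO negative control for no effect and cytochalasin-D positive control for full effect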
Yeast life ext = extends the lifespan of yeast; AID 775; S. cerevisiae growth with nicotinamide, OD615; deaD strain in restrictive glucose medium; inhibition of the nicotinamide effect, % at 10 µM; 130,000 compounds, 0.68% hits;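 active = inhibition above a set limit, placed 3 SD over the median of all compounds, cut at about 26% in these data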;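 also: 0% = nicotinamide-treated wells and 100% = cells grown without nicotinamide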
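Material: Modified budding yeast, DeaD strain | Medium: Restrictive glucose medium | Probe or stimulus: 1.5 mM nicotinamide | Dosing: Single dose 10 µM compound, 0.25% DMSO | Times: 48 h at 30 °C | Technique: OD615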
RAM inhibit = inhibitors of the yeast RAM network; S. cerevisiae dse1pr::URA3 reporter, 5-FOA growth OD615, 2 d; analog-sensitive cbk1-as2 kinase mutant strain; inhibition, % at 50 µM; 190,000 compounds, 1.8% hits; AID 868;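 active = inhibition above a set limit, 3 SD over mean compound inhibition, cut at about 8.4% in these data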;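 also: 0% = DMSO-only wells with no growth and 100% = 10 µM 1-NA-PP1 full growth; inhibition rescues growth on 5-FOA so higher OD means more RAM inhibition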
Measles CPE = protection of cells from measles virus | Measles virus-infected cells, CPE protection, absorbance | protection (pct of control), % at 4 µM | 140,000 compounds, 1.5% hits; in the data active = protection mostly above about 24%, no sharp cut-off; inactive = mostly below about 26%
Active calls of the source: *; . = no result shown; [ ] = another dose, or the depositor's remark. In the library only some 3.6% were active in any assay of this set; here they are far more common.

SMILES | Yeast growth inh | Phagocytosis inh | Yeast life ext | RAM inhibit | Measles CPE
CCCCCCCCCCn1c2c(c(=N)c3c1CCC3)CCC2 | 98.5* | . | -28.6 | -1.8 | 3.5
Cc1ccc(CNC(=O)CCc2c(C)nc3ncnn3c2C)cc1 | -5.3 | . | -15.2 | 0.5 | 3.4
Cc1noc(NS(=O)(=O)c2ccc(N/C=C\C(=O)c3ccccc3)cc2)c1C | . | . | . | 4.7 | .
O=C(Nc1ccc(C(=O)O)cc1)/C(=C\c1ccc2c(c1)OCO2)NC(=O)c1ccc(Br)cc1 | . | . | . | 10.7* | .
COc1ccccc1CNC(=O)c1ccc(-c2ccccc2Cl)o1 | -13.1 | . | 1.6 | 10.0* | 20.7
O=C(NCc1ccccc1)c1cc(-c2ccco2)on1 | 12.5 | -2.2 | -7.9 | 1.6 | 1.6
COc1ccc(N(CCC#N)S(=O)(=O)c2cccc3nsnc23)cc1 | -29.2 | -2.2 | 2.1 | 1.3 | 6.4
CCCNC(=O)c1nc2ncc(Br)cn2n1 | -20.2 | 0.5 | 8.8 | 0.7 | 6.8
Cc1ccc(S(=O)(=O)NCCC(c2ccc(F)cc2)c2ccco2)cc1 (stereo not given) | -4.5 | -10.4 | 3.6 | 11.1* | 6.2
CCN1CCCC1CNC(=O)C(=O)NC(C)c1ccccc1 (stereo not given) | . | . | . | 0.6 | .
CC(C)(C)NC(=O)C(c1ccco1)N(C(=O)Cn1nnc(-c2ccc(F)cc2)n1)c1cccc(F)c1 (stereo not given) | -26.3 | . | -7.2 | 9.2* | 0.4
O=C(N/N=C/c1cc2c3c(c1O)CCCN3CCC2)c1ccccc1O | 62.4* | -0.3 | 2.4 | 6.6 | 6.6
O=C(O)c1ccc(NC(=S)Nc2ccccc2)cc1 | 17.1 | -2.9 | 37.2* | 4.0 | 5.2
N#Cc1c2c(c[nH]c1=O)CCN2Cc1ccccc1 | 0.2 | . | . | -1.1 | 43.8*
Cc1ccc(C(=O)CSc2ncnc3sc4c(c23)CCC(C)C4)cc1 (stereo not given) | -28.4 | . | . | 8.6* | 30.0
Cc1cc(C)c(S(=O)(=O)Nc2ccccc2C(=O)OCC(=O)NCc2ccccc2)c(C)c1 | . | . | . | 8.7* | .
CCOc1cc(/C=C2/C(=O)ON=C2C)ccc1OCc1ccc(F)cc1 | -30.3 | -3.3 | 1.2 | 9.9* | 15.6
Fc1cccc(CO/N=C/c2c(-c3ccccc3)nc3ccc(Cl)cn23)c1 | -47.2 | 0.1 | 4.3 | 9.1* | 29.7
CCOC(=O)C(CC)Sc1nnc(COc2ccc(C)cc2)n1-c1ccccc1 (stereo not given) | -22.7 | . | . | 0.4 | 27.7*
COc1ccc(C(=O)Cc2ccc(OC)c(OC)c2)c(OC)c1 | -25.7 | . | -16.6 | 1.9 | 60.9*
Cn1nc(C(=O)NCc2ccco2)c2ccccc2c1=O | -16.9 | -0.8 | -1.2 | 1.6 | 23.8*
COc1ccccc1C(=O)Oc1cc(N)n(S(=O)(=O)c2ccc(C)cc2)n1 | -6.4 | 2.1 | 45.3* | 1.9 | 3.4
COC(=O)c1c(-c2ccc(C)cc2)csc1NC(=O)C1CC=CCC1C(=O)O (stereo not given) | -26.8 | -8.5 | 14.1 | 0.6 | 47.2*
CCCCNS(=O)(=O)c1ccc(NC(=O)c2c(-c3ccccc3Cl)noc2C)cc1 | -22.6 | 0.2 | -9.5 | 3.0 | 4.5
O=S(=O)(Nc1ccccc1)c1ccc(Oc2ncc(C(F)(F)F)cc2Cl)cc1 | -74.7 | -0.6 | -2.7 | 1.9 | 41.2*
SMILES | Yeast growth inh | Phagocytosis inh | Yeast life ext | RAM inhibit | Measles CPE
Cc1ccc(C(=O)COC(=O)c2cc(Cl)nc3ccccc23)cc1C | -36.9 | -0.2 | -16.4 | 3.3 | 1.9
Cc1c(C(=O)Nc2ccc(S(=O)(=O)NCC3CCCO3)cc2)cccc1[N+](=O)[O-] (stereo not given) | . | . | . | 2.7 | .
Cc1ccc2nc(Cl)c(CN(Cc3cccs3)C(=O)C3CC3)cc2c1 | -67.5 | -0.2 | -7.5 | 2.0 | 37.4*
Cc1ccc(OCc2nnc(SCc3ccc(C#N)cc3)n2-c2ccc(C)cc2)cc1 | -29.0 | 1.3 | 1.5 | 8.5* | 3.3
COC(=O)c1ccc(OC(=O)CCN2c3ccccc3Sc3ccccc32)cc1 | -19.4 | -10.8 | 4.7 | 10.9* | 14.0
CC1CCCN(C2=C(Cl)C(=O)N(c3cccc(Cl)c3)C2=O)C1 (stereo not given) | -52.7 | -0.8 | 14.7 | 10.4* | 13.2
O=C(CNCc1ccccc1)Nc1ccc(Oc2ccccc2)cc1 | . | . | . | 10.9* | .
COc1ccc2c(c1)CCCC21SC(NC(C)=O)=NN1C(C)=O (stereo not given) | . | . | . | 1.1 | .
O=C(CCN1C(=O)/C(=C/c2ccccc2)SC1=S)NNC(=O)c1ccncc1 | . | . | . | 8.8* | .
CC(=O)N(Cc1nc2sc(C)c(C)c2c(=O)[nH]1)C1CCCC1 | . | . | . | 0.4 | .
Cc1ccc(N(CCC(=O)NC(C)(C)C)S(=O)(=O)c2ccc(C)cc2)cc1 | . | . | . | 0.9 | .
Cc1nnc(SCC(=O)NCc2ccccc2)[nH]c1=O | -32.2 | -1.8 | 5.3 | 0.9 | 55.1*
COc1ccc(-c2nc(CSCC(=O)NCc3ccc4c(c3)OCO4)c(C)o2)cc1OC | 4.3 | 1.5 | -5.8 | 0.3 | 2.2
COC(=O)C(CCSC)NC(=O)C(NC(=O)C1CCC(C)CC1)C(C)C (stereo not given) | 8.4 | -1.2 | -6.7 | 0.0 | 0.5
CCn1c(SCC(=O)Nc2nc(-c3ccc(C)cc3)cs2)nnc1-c1ccccc1O | -54.1 | -0.7 | -7.9 | 5.7 | 31.9*
CN(CCO)c1cnccn1 | . | . | . | 3.8 | .
CCC(C)NCCOCCOc1ccc(Cl)cc1Br (stereo not given) | . | . | . | 1.3 | .
CC1CCc2cc(F)ccc2N1C(=O)CSc1nnc2c(n1)[nH]c1ccccc12 (stereo not given) | -34.1 | . | -2.6 | 6.1 | 14.2
CCOC(=O)C1C(c2cc(OC)c(OC)c(OC)c2)NC(=S)NC1(O)C(F)(F)F (stereo not given) | -1.6 | -0.4 | -0.8 | 0.8 | 11.4
COc1ccc(/C=C/C(=O)c2ccoc2)cc1 | -40.2 | . | -13.6 | -0.3 | 3.8
CCOC(=O)C1(CC2CCCCO2)CCN(C(=O)Nc2ccccc2)CC1 (stereo not given) | . | . | . | -0.4 | .
CCCCC(=O)Nc1cccc(NC(=O)c2ccccc2Br)c1 | -5.0 | -1.3 | -5.6 | -0.9 | 10.8
COc1cccc(C2CC(c3c(-c4ccccc4)c4cc(Cl)ccc4[nH]c3=O)=NN2S(C)(=O)=O)c1OC (stereo not given) | -57.5 | 1.2 | -9.6 | 5.6 | 68.5*
COc1ccc(CNC(=O)c2cccnc2Sc2ccc(C)c(C)c2)cc1 | -47.2 | -5.2 | 3.1 | 9.3* | 11.9
COC(=O)CSc1ccc(S(=O)(=O)N2CCOCC2)cc1[N+](=O)[O-] | -35.9 | . | -1.1 | 0.9 | 3.5
SMILES | Yeast growth inh | Phagocytosis inh | Yeast life ext | RAM inhibit | Measles CPE
COC(=O)C(C)Sc1ncnc2c1c(-c1ccccc1)cn2-c1ccc(OC)cc1 (stereo not given) | -32.1 | -4.8 | -10.0 | -0.4 | 2.8
CCn1cc(C(=O)NCCCN2CCC(C)CC2)c(=O)c2cc(S(=O)(=O)N3CCCC3)ccc21 | -14.8 | -0.9 | -10.9 | 1.9 | 2.8
COC(=O)c1cc2occc2n1Cc1nc(-c2cccc(Cl)c2)oc1C | -28.5 | . | 10.6 | 11.3* | 18.7
Cc1[nH]c2ccccc2c1C(=O)CSc1ccccc1 | -5.4 | -7.8 | -1.3 | 7.8 | 22.4
Cc1ccc(-c2csc(NC(=O)CSc3nc4ccccc4[nH]3)n2)cc1 | -58.1 | . | 9.1 | 9.8* | 7.7
Cc1cccc2nc(Cn3c(=O)n(CCCC(=O)NCc4ccco4)c(=O)c4ccccc43)cc(=O)n12 | -30.9 | -0.9 | -2.1 | 0.7 | 13.6
